# High-throughput results as filed in PubChem BioAssay.
# Most compounds without a hit are left out; they make up all but 5.5% or so of the library.
# Yeast growth inh: reduces growth of yeast BB579 in restrictive medium. S. cerevisiae BB579 growth, OD615, 48 h. inhibition, % at 10 µM. 140,000 tested, 0.51% active. AID 804;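 active = inhibition above a set limit, 3 SD over the mean compound inhibition, cut at about 44% in these data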
#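 Assay system: S. cerevisiae DeaD strain BB579 yeast. Medium: CSMM-D restrictive synthetic medium containing dextrose (glucose). Times: 4 h cell preincubation, 48 h compound exposure, 30 °C humidified. Signal: OD615 turbidity measurement. Benchmarks: positive control amphotericin B 10 µg/mL.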
# Yeast lifespan up: yeast lifespan extension; S. cerevisiae growth with nicotinamide, OD615; deaD strain in restrictive glucose medium; AID 775; 130,000 tested, 0.68% active; inhibition of the nicotinamide effect, % at 10 µM;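 active = inhibition above a set limit, placed 3 SD over the median of all compounds, cut at about 26% in these data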;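 also: 0% = nicotinamide-treated wells and 100% = cells grown without nicotinamide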
#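 System: Modified budding yeast, DeaD strain | Buffer or medium: Restrictive glucose medium | Also added: 1.5 mM nicotinamide | Doses: 10 µM single point, 0.25% DMSO | Schedule: 48 h compound exposure at 30 °C, humidified | Detection: Absorbance at 615 nm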
# WT yeast gro inh: growth inhibition of WT yeast, mitochondrial fusion screen; mitochondrial fusion phenotypic screen, WT strain; inhibition, % at 10 µM; 190,000 tested, 2.1% active; in the data active = inhibition above about 58%; tested in S. cerevisiae
# RAM network inh: inhibitors of the yeast RAM network; S. cerevisiae dse1pr::URA3 reporter, 5-FOA growth OD615, 2 d; analog-sensitive cbk1-as2 kinase mutant strain; inhibition, % at 50 µM; 190,000 tested, 1.8% active;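 active = inhibition above a set limit, 3 SD over mean compound inhibition, cut at about 8.4% in these data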;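 also: 0% = DMSO-only wells with no growth and 100% = 10 µM 1-NA-PP1 full growth; inhibition rescues growth on 5-FOA so higher OD means more RAM inhibition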
# KCC2 mod: KCC2 (human) Cl- transport modulation; Q9H2X9; KCC2 cells, thallium flux FluoZin-2 fluorescence; B-score of Tl+ flux slope (higher = more flux/activation; lower = inhibition) at 10 µM; 190,000 tested, 2.2% active; AID 1456;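 active = thallium flux slope and its plate-corrected score both differing from the plate sample mean at a set confidence after two filtering rounds, in either direction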;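 also: slope of fluorescence scaled to starting intensity during 10 to 20 s after thallium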
# Target sequence (Q9H2X9 whole entry, looked up): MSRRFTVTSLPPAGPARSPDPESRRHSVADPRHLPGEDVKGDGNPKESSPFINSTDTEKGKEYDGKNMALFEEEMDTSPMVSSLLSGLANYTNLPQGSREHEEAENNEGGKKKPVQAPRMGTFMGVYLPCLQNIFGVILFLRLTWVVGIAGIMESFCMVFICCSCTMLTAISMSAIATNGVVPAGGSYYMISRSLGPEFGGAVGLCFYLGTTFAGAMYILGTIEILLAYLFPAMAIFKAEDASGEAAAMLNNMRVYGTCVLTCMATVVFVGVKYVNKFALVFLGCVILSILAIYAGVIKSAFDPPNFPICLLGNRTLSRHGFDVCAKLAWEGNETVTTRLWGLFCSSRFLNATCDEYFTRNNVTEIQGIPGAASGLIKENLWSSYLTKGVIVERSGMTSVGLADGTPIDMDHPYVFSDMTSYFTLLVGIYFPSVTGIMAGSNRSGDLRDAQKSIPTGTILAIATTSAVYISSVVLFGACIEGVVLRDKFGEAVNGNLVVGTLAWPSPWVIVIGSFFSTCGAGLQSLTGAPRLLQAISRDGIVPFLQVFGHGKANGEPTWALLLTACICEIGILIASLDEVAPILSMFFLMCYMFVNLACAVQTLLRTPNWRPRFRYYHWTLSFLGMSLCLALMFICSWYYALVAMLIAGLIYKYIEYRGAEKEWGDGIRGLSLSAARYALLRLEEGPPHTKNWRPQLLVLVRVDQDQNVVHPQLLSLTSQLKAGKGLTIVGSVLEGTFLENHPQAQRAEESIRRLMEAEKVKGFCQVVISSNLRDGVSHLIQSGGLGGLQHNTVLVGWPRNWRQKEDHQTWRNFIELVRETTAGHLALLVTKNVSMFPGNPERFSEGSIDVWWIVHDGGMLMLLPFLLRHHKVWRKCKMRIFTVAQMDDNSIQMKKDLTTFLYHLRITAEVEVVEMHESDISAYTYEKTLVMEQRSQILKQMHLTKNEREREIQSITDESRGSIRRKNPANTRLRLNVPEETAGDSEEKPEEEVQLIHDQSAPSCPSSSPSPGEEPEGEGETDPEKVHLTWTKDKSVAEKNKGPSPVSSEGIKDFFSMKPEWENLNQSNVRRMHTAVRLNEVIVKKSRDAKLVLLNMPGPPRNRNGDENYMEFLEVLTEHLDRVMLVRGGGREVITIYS
# RAM efflux-def: RAM network inhibition, efflux-deficient strain; shares compounds with RAM network inh; S. cerevisiae efflux-deficient reporter strain, 5-FOA growth OD615, 2 days; max inhibition, %; 1,200 tested, under 10 active; AID 1305; call rule not given here;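 also: plate controls were vehicle for no effect and reference inhibitor for full effect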
# KCC2 sec1: KCC2 (human) modulation, secondary assay; normalised thallium flux (F/F0 slope) at 10 µM; HEK293-KCC2, thallium flux, FluoZin2 fluorescence; active compounds read high; shares compounds with KCC2 mod; 3,700 tested, 15% active; AID 1713;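 active = thallium flux slope above the same plate's solvent-only control mean plus 3 SD; inconclusive = the two replicate wells disagree; inactive = no significant difference from solvent-only control wells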
# KCC2 bumet counter: thallium flux persisting under bumetanide in KCC2 cells, counter-screen secondary assay; shares compounds with KCC2 mod; HEK293-KCC2 + bumetanide/ouabain, thallium flux FluoZin2; active compounds read high; normalized thallium flux at 10 µM; 3,700 tested, 49% active; AID 1714;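 active = thallium entry rate above the same plate's blocked-transporter control wells by more than 3 SD; inconclusive = the two repeat wells disagree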;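 also: raw slope of fluorescence over initial fluorescence between 10 and 20 s after thallium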
# KCC2 secondary2: KCC2 (human) modulation, second secondary assay; shares compounds with KCC2 mod; HEK293-KCC2, thallium flux FluoZin2 fluorescence; actives lie on both sides; F/F0 rise rate, 10–20 s post-thallium; normalized thallium flux at 10 µM; 3,700 tested, 23% active;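 active = thallium flux slope more than 3 SD above or below the plate's solvent-only control mean, mostly below; inconclusive = the two repeat wells disagreed; inactive = no significant shift from solvent-only controls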;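 also: raw slope with 0.1% DMSO as baseline and bumetanide as block control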
# HEK293 Tl flux: parental HEK flux effect, counter-screen | shares compounds with KCC2 mod | HEK293 parental cells, thallium flux FluoZin2, ouabain; baseline-ratio fluorescence slope, 10–20 s after thallium | thallium flux rate (normalised fluorescence) at 10 µM | 3,700 tested, 46% active | AID 1716;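 active = thallium flux rate significantly above the same plate's solvent-only control wells, beyond their mean plus 3 SD; inconclusive = the two replicate wells gave conflicting results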
# KCC2 ouabain: modulates human KCC2 on retest with ouabain; HEK293-KCC2, thallium flux FluoZin2 fluorescence; bidirectional: low = inhibitor, high = activator; raw Tl+ flux slope (below DMSO = inhibition, above = activation) at 10 µM; shares compounds with KCC2 mod; 3,700 tested, 48% active;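 active = thallium flux slope beyond 3 SD from same-plate DMSO control mean in most replicates, usually higher, sometimes lower; inconclusive = repeat tests gave conflicting results; inactive = no significant difference from controls in most replicates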;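 also: slope of initial-normalized fluorescence between seconds 10 and 20 after thallium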
# HEK counter2: counter-screen for KCC2 modulators: effect in parental HEK293 cells; shares compounds with KCC2 mod; thallium flux FluoZin-2 fluorescence slope; thallium flux slope at 10 µM; 3,700 tested, 33% active;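 active = thallium flux slope above the same plate's solvent-control mean plus 3 SD in both duplicate wells; inconclusive = duplicate wells that disagreed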;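 also: run without ouabain in cells lacking the KCC2 cotransporter; slope of fluorescence scaled to its starting value between 10 and 20 s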
# * marks the source's active call; other numbers are inactive results; u = inconclusive; x = not tested or not shown.
SMILES,Yeast growth inh,Yeast lifespan up,WT yeast gro inh,RAM network inh,KCC2 mod,RAM efflux-def,KCC2 sec1,KCC2 bumet counter,KCC2 secondary2,HEK293 Tl flux,KCC2 ouabain,HEK counter2
CC(O)c1nc2ccccc2n1CCCOc1ccccc1 (stereo not drawn),x,x,x,x,-0.356,x,x,x,x,x,x,x
O=C(CSC1=NCCS1)NC1CCCC1,0.7,-11.0,4.7,2.3,0.822,x,x,x,x,x,x,x
O=C(CNS(=O)(=O)c1c(Cl)cccc1Cl)OCc1csc(-c2ccccc2)n1,-27.6,-2.0,20.4,12.7*,-4.09*,0.6,0.0065,0.00424,0.0231*,u,0.0146*,0.00934
O=C(Cc1csc(Nc2nc(=S)[nH]c3ccccc23)n1)N1CCN(c2cccc(C(F)(F)F)c2)CC1,x,x,12.1,5.0,11.8*,x,0.00702,0.0142*,0.0361,0.0222*,0.0273*,0.0182*
CCOc1ccc(NC(=O)c2cc3c(=O)n(C)c4ccccc4c3n2C)cc1,-31.2,-9.9,-7.7,3.6,-2.01,x,0.00768,0.00673,0.0328,0.00738,u,0.0107
COc1cc(C(=O)NNC(=S)NC(=O)c2ccc(F)cc2)cc(OC)c1OC,x,x,x,x,6.54*,x,0.0114,0.015*,0.0333,0.0137*,u,0.0116
Cc1[nH]n(-c2ccccc2)c(=O)c1/C=N/NC(=O)C(C)C,x,x,-1.9,1.3,-0.47,x,x,x,x,x,x,x
O=C(COC(=O)c1cc(Cl)ccc1[N+](=O)[O-])Nc1cccc2ccccc12,-29.6,-5.1,12.4,5.3,1.38,x,x,x,x,x,x,x
Cc1cccc(NS(=O)(=O)c2cnc(Cl)c(Br)c2)n1,-10.0,1.3,-2.2,2.5,1.84,x,x,x,x,x,x,x
Cc1ccc(CSc2nc3sc(C)c(C)c3c(=O)n2Cc2ccco2)cc1,-59.9,-8.7,22.9,17.1*,9.36*,3.2,0.00725,0.0187*,0.039*,0.0241*,0.031*,0.023*
Cc1ccc(/C=C/c2ccc(=O)n(Cc3ccccc3Cl)n2)cc1,-29.1,-8.0,61.5*,13.0*,x,2.6,x,x,x,x,x,x
Cc1ccc(C(=O)NCc2n[nH]c(=S)n2-c2ccccc2)cc1[N+](=O)[O-],x,x,-11.8,2.3,-0.471,x,x,x,x,x,x,x
Brc1ccccc1-c1nnc2sc(Cc3ccccc3)nn12,-52.2,-8.0,13.3,33.4*,-4.05*,4.2,0.0069,0.00471,u,u,0.0129*,0.00953
CCOC(=O)c1c(NC(=S)Nc2ccc(OC)cc2)sc2c1CCCCC2,-56.6,-3.2,-12.5,15.0*,4.66*,1.8,0.0112,0.0107*,0.0329,0.0119*,0.0227,0.0116
CCCN(CC(=O)Nc1cc(Cl)ccc1Cl)C(=O)/C=C/c1ccco1,-15.6,-2.0,21.0,0.1,-0.161,x,x,x,x,x,x,x
CCCCn1c(NS(=O)(=O)c2ccc(C)cc2)c(S(=O)(=O)c2ccccc2)c2nc3ccccc3nc21,-16.9,7.2,-8.6,12.1*,-6.46*,12.4,0.00901,0.017*,0.033,u,u,0.0109
Clc1ccc(-c2csc(N3CCC(c4ccccc4)C3)n2)cc1 (stereo not drawn),-36.5,-7.9,-3.7,13.5*,0.156,6.6,x,x,x,x,x,x
Nc1c(C(=O)NCCc2ccc(Cl)cc2)sc2ccc(S(=O)(=O)N3CCCCC3)cc12,-22.4,-2.6,22.8,4.8,-0.0981,x,x,x,x,x,x,x
Cc1ccc2[nH]c(SCC(=O)N3CCOCC3)nc2c1C,-28.5,-11.0,-6.2,-0.1,x,x,0.00822,0.0053,0.0364,0.0035,0.0209,0.0111
CCC(C(=O)Nc1ccsc1C(=O)OC)c1ccccc1 (stereo not drawn),x,x,-7.2,17.1*,-3.2*,2.9,0.00898,0.00558,0.0346,u,u,0.0106
Cc1ccc(OCc2nc(C#N)c(NCc3ccc4c(c3)OCO4)o2)cc1,-50.6,-18.6,-18.3,14.5*,-4.87,1.5,0.0052,u,u,u,0.0122*,0.00878
CCOC(=O)Cn1nc(C)c(NC(=O)COc2ccc(C)c(C)c2)c1C,x,x,x,x,-1.21,x,x,x,x,x,x,x
CCOc1ccc2nc(NC(=O)CSc3nc(-c4ccccc4)c(C#N)c(=O)[nH]3)sc2c1,x,x,5.1,14.1*,-3.21*,4.2,0.00919,u,0.035,0.0053*,0.021,0.00923
O=C(Nc1cc(Cl)ccc1N1CCOCC1)c1cccnc1Cl,x,x,x,x,0.468,x,x,x,x,x,x,x
C=CCN1C(=O)/C(=C/c2ccc(OC(C)=O)c(OCC)c2[N+](=O)[O-])SC1=S,x,x,97.2*,11.6*,-3.44*,2.0,0.00577*,0.00669,0.0307,0.00498*,u,0.0104
SMILES,Yeast growth inh,Yeast lifespan up,WT yeast gro inh,RAM network inh,KCC2 mod,RAM efflux-def,KCC2 sec1,KCC2 bumet counter,KCC2 secondary2,HEK293 Tl flux,KCC2 ouabain,HEK counter2
COc1cc(C(=O)NC(=S)NNC(=O)c2ccc3c(c2)OCO3)cc(OC)c1OC,x,x,x,x,5.12*,x,0.01,0.0128*,0.0325,u,u,0.0107
CCOc1ccc(NC(=O)c2cc(SC)ccc2Cl)cc1,-14.3,0.2,-12.4,1.7,-0.0192,x,x,x,x,x,x,x
C=CCn1c(C)cc(C(=O)CSc2nnc(NCc3ccccc3)s2)c1C,64.0*,-8.9,13.2,14.2*,-2.69*,1.5,0.00671,0.00468,0.0347,u,u,0.0107
COn1c(C)c(C(C)=O)c2c3nonc3ccc21,3.7,-12.0,-44.6,0.0,-0.851,x,x,x,x,x,x,x
O=C(CSc1nnc(-c2ccccc2Br)o1)N1CCc2ccccc2C1,-31.2,-12.8,7.5,17.1*,-5.43*,2.0,0.0152,0.00311,0.0214*,u,0.0108*,0.00886
CC(C)(CNC(=S)NCCc1ccccc1)CNC(=S)NCCc1ccccc1,73.4*,-4.6,30.5,15.3*,-5.1*,6.7,0.00765,0.00536,u,0.00576,0.0132*,0.00936
Cc1cc(NC(=O)CCS(=O)(=O)c2nc(-c3ccccc3)cc(C(F)(F)F)n2)no1,-21.7,x,5.0,1.5,x,x,x,x,x,x,x,x
Cc1ccc(C(=O)NC(=S)Nc2nc(-c3cccc([N+](=O)[O-])c3)cs2)c(Cl)c1,x,x,-3.5,1.4,2.97,x,x,x,x,x,x,x
C/C(=N\Nc1nc2ccccc2s1)c1ccc2c(c1)OCO2,-19.0,-2.9,16.4,0.4,-0.0174,x,x,x,x,x,x,x
COc1ccc(/C=N/NC(=O)C2C(C=C(Cl)Cl)C2(C)C)c(OC)c1 (stereo not drawn),x,x,15.3,-0.6,0.627,x,x,x,x,x,x,x
